Series [1] has as its system HT-29. Kind of series: Cell cycle arrest in combretastatin A-4 resistant human HT-29 cells assessed as accumulation at G2 phase at 100 nM after 24 hrs by propidium iodide staining-based flow cytometry (reference value: 15.6 +/- 0.1%). The series is classed as functional. The method in brief: (§1)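 HT-29 cells (200,000/well) were treated 24 h with 100 nM indole, 5 μM CA-4 or DMSO. Cells were trypsinized, fixed in 4% formaldehyde (20 min, RT) and permeabilized in 90% ice-cold methanol (30 min). They were immunostained with anti-phospho-histone H3 (Ser10) (5 μg/mL, 37 °C, 1 h) plus an AlexaFluor-488 secondary, then stained with PI/RNase (30 min, 37 °C). Flow cytometry of 10,000 single cells assigned G1/S/G2/M.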
(In general: A flow cytometer gives signals particle by particle.)

Series [2] in a line: Cell cycle arrest in human HCT116 cells expressing wild type p53 assessed as accumulation at G1 phase at 50 nM after 24 hrs by propidium iodide staining-based flow cytometry (reference value: 56.7%). As to conditions: HCT-116. The series is classed as functional.
Series [3] can be described thus: Cell cycle arrest in human 518A2 cells assessed as G2/M index ratio at 100 nM after 24 hrs by propidium iodide staining-based flow cytometry relative to control. The series is classed as functional.
Series [4] is described as follows: Cell cycle arrest in human 518A2 cells assessed as accumulation at G1 phase at 100 nM after 24 hrs by propidium iodide staining-based flow cytometry (reference value: 49.5%). The series is classed as functional.
Series [5] has as its system HT-29. Kind of series: Cell cycle arrest in combretastatin A-4 resistant human HT-29 cells assessed as accumulation at G1 phase at 50 nM after 24 hrs by propidium iodide staining-based flow cytometry (reference value: 68.1 +/- 0.3%). The series is classed as functional.
Series [6] can be described thus: Cell cycle arrest in human HCT116 cells expressing wild type p53 assessed as accumulation at subG1 phase at 50 nM after 24 hrs by propidium iodide staining-based flow cytometry (reference value: 7.1%). The series is classed as functional. Conditions: HCT-116.
Series [7] is described as follows: Cell cycle arrest in human 518A2 cells assessed as accumulation at G2/M phase at 100 nM after 24 hrs by propidium iodide staining-based flow cytometry (reference value: 26.3%). The series is classed as functional.
Series [8] deals with HT-29. The experiment in a line: Cell cycle arrest in combretastatin A-4 resistant human HT-29 cells assessed as accumulation at S phase at 100 nM after 24 hrs by propidium iodide staining-based flow cytometry (reference value: 13.7 +/- 0.3%). The series is classed as functional. The method in brief: as §1
Series [9] is filed under the species Sus scrofa. Kind of series: Decrease in rate of porcine brain alpha/beta tubulin polymerization at 5 uM measured every 20 sec by microplate reader analysis.
Series [10] deals with HT-29. The experiment in a line: Cell cycle arrest in combretastatin A-4 resistant human HT-29 cells assessed as accumulation at G2 phase at 50 nM after 24 hrs by propidium iodide staining-based flow cytometry (reference value: 15.6 +/- 0.1%). The series is classed as functional.
For another series, the system named is A2780cisR. The experiment in a line: Vascular disrupting activity against human A2780cis cells xenografted in athymic nude mouse assessed as tumor necrosis at 100 mg/kg, ip after 24 hrs by hematoxylin and eosin staining based microscopic analysis. The series is classed as functional, organism-based. The method in brief:
(§2)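 Athymic nude mice carried subcutaneous flank xenografts from 8 million cells. A single intraperitoneal dose of 100 mg/kg was given. After 24 h tumors were explanted, fixed in 5% formalin, paraffin-embedded and HE-stained for microscopic examination of vessels, hemorrhage and necrosis.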

Series [11] is described as follows: Cell cycle arrest in human MCF7/Topo cells assessed as accumulation at G2/M phase at 100 nM after 24 hrs by propidium iodide staining-based flow cytometry (reference value: 31.6%). The series is classed as functional.
Series [12] is described as follows: Growth inhibition of human KB-V1/Vbl cells after 24 hrs by MTT assay. The series is classed as functional. The method in brief: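 Cells seeded at 5000/well (Ea.hy926 10,000/well) and exposed for 24 h to dilution series of 100 µM–5 pM, with DMSO as solvent control. MTT (0.5 mg/mL final) for 2 h. Formazan dissolved in SDS/acetic acid/DMSO and read at 570 nm against a 630 nm background. Viability taken relative to DMSO controls; IC50 from dose–response curves, mean of four independent experiments.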

Series [13] in a line: Cell cycle arrest in human HCT116 cells expressing wild type p53 assessed as accumulation at S phase at 50 nM after 24 hrs by propidium iodide staining-based flow cytometry (reference value: 15.3%). The series is classed as functional. As to conditions: HCT-116.
Series [14] relates to HT-29. Kind of series: Cell cycle arrest in combretastatin A-4 resistant human HT-29 cells assessed as mitotic cells at 100 nM after 24 hrs by propidium iodide/immunostaining method (reference value: 3.1 to 3.2%). The series is classed as functional. The method in brief: as §1
In a further series the test system is EA.hy 926. Kind of series: Antivascular activity in human EAhy926 cells assessed as disruption of preformed blood vessel lke network at 250 nM after 16 hrs by matrigel based tube formation assay. The series is classed as functional, cell-based. The method in brief: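 Ea.hy926 cells (100,000/well) were seeded on Matrigel-coated coverslips and allowed 12 h to form vessel-like networks. Test agent (CA-4 100 nM; indoles 250 nM) or DMSO was then added for 16 h, and networks were documented by light microscopy. Viability was checked by 2 h MTT (0.5 mg/mL) relative to DMSO controls.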

The species named for series [15] is Sus scrofa. Kind of series: Inhibition of porcine brain alpha/beta tubulin polymerization at 5 uM measured every 20 sec by microplate reader analysis.
Series [16] is described as follows: Cell cycle arrest in human HCT116 cells expressing wild type p53 assessed as G2/M index ratio at 50 nM after 24 hrs by propidium iodide staining-based flow cytometry relative to control. Conditions: HCT-116. The series is classed as functional.
For another series, the system named is 1411HP. Kind of series: Vascular disrupting activity against multidrug resistant human 1411HP cells xenografted in athymic nude mouse assessed as disruption of blood vessel at 100 mg/kg, ip after 24 hrs by hematoxylin and eosin staining based microscopic analysis. The series is classed as functional, organism-based. The method in brief:
as §2
For orientation: In xenograft studies the graft and the host belong to different species.

Series [17] has as its system HT-29. The experiment in a line: Cell cycle arrest in combretastatin A-4 resistant human HT-29 cells assessed as accumulation at S phase at 50 nM after 24 hrs by propidium iodide staining-based flow cytometry (reference value: 13.7 +/- 0.3%). The series is classed as functional.
In series [18] the test system is Chorioallantoic membrane. Kind of series: Antivascular activity in fertilized white leghorn chicken egg chorioallantoic membrane assessed as blood vessel hemorrhage at 5 nmol after 12 hrs by stereomicroscopic analysis. The series is classed as functional, tissue-based. Conditions: Gallus gallus. The method in brief:
(§3)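 Fertilized white leghorn SPF eggs were incubated to day 5 at 37 °C and 50–60% humidity. A shell window was cut, 6 mm silicon rings were placed on developing CAM vessels, and eggs were incubated another 24 h. Compound (500 μM in PBS; 10 μL = 5 nmol, 20 μL = 10 nmol) or DMSO was pipetted inside the ring. Vessel changes were imaged by stereomicroscope at 0, 12 and 24 h.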

Series [19] concerns Chorioallantoic membrane. Kind of series: Antivascular activity in fertilized white leghorn chicken egg chorioallantoic membrane assessed as disruption of preformed blood vessel at 5 nmol after 12 hrs by stereomicroscopic analysis. The series is classed as functional, tissue-based. As to conditions: Gallus gallus. The method in brief: as §3
Series [20] can be described thus: Cytotoxicity against fertilized white leghorn chicken embryos in CAM model assessed as lethality at 2.5 nmol after 24 hrs relative to control. The series is classed as organism-based, Gallus gallus. As to conditions: in vivo.
A further series has as its system 518A2. The experiment in a line: Effect on microtubule structure in human 518A2 cells at 100 nM incubated for 24 hrs by DAPI staining based immunofluorescence microscopic analysis. The series is classed as cell-based. The method in brief: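 518A2 cells (25,000/well) on coverslips treated 24 h with 100 nM. Cells fixed in 4% formaldehyde, permeabilized and blocked (Triton X-100/BSA). Stained with mouse anti-alpha-tubulin (37 °C, 1 h) and AlexaFluor-488 secondary; nuclei counterstained with DAPI (1 µg/mL). Imaged by fluorescence microscopy at 400×.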

The source made the active and inactive calls. The rule behind the calls is not given here.

On to `COc1cc(-c2ncn(C)c2-c2ccc3c(c2)c(Cl)cn3C)cc(Br)c1OC.Cl`, for which the Activity in the series on HT-29 [1] was found to be 4.6%; in series [2] it was 53.9%; in [4], 41%; in the series on HT-29 [5], 43.5%; in [6], 16.2%; in series [7], 33.9%. For the same molecule, the Activity worked out at 8% with HT-29 [8]; 15.2% in the series with HT-29 [10]; 52.4% in [11]; 12.7% in series [13]; 77.8% with HT-29 [14]; 13.5% with HT-29 [17]. The Ratio is 1.5 in [3] and 0.9 in [16]. In addition, the result in the series listed under Sus scrofa [9], in the series on A2780cisR, in the series on EA.hy 926 and with 1411HP was Active. In series [12], 25.4 nM corresponded to half-maximal inhibition (IC50). Moreover, the inhibition entry in the series listed under Sus scrofa [15] is “inactive”.

Turning to `COc1cc(-c2ncn(C)c2-c2ccc3c(c2)c(Cl)cn3C)cc(OC)c1OC`, the result with Chorioallantoic membrane [18], in the series with Chorioallantoic membrane [19] and with EA.hy 926 was Active. Moreover, in series [20], the mortality at 24 h came to 67%. The Activity is 43.6% in [2], 30.6% in [6], 42.9% in series [11] and 11.1% in series [13]. The same molecule gave a 50% inhibitory concentration (IC50) in series [12] of 26 nM. Further, in the series with 518A2, the result was inactive. The inhibition entry in the series filed under Sus scrofa [15] is “Active”. The Ratio in series [16] came to 0.9.

The term IC50 denotes the concentration needed to halve the response being measured. As a reminder, the mortality is the share of the test organisms that died.

Values taken from ChEMBL document CHEMBL3822382 (Eur J Med Chem, 2016).
